Assay results: PMC11696753 (ACS Omega, 2024)
Where a chain is given by its changes, count along the chain named. Blank lines part the entries; values can stand above or below the compound they belong to.

Columns and labels:
CT26 cell line = test: MTT antiproliferative assay, CT26 cell line; assay type: cell-based, mouse
Procedure, shortened: (§1)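 MTT assay. Cells were grown in DMEM with 10% FBS and 1% penicillin/streptomycin at 37 °C, 5% CO2, then seeded at 5 × 10^3 to 6 × 10^3 cells/mL in 96-well plates. Screening was at 10 μM, with CVB-D (12 μM) as positive control and curcumin as comparator. The dose range was 0–8 μM in 1 μM steps. Solvent-only wells served as controls. Read-out was absorbance of DMSO-dissolved formazan. Data are mean ± SD, n ≥ 3.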

SW480 cell line = test: MTT antiproliferative assay, SW480 cell line; assay type: cell-based, human; settings: for inhibition of SW480 cells compared with the CVB-D group: 10 μM, CVB-D 12 μM
Procedure, shortened: as §1

PINK1 [1] = test: Western blot, PINK1 expression in SW480 cells; assay type: cell-based, human; settings: SW480, 8 μM vs control
Procedure, shortened: (§2)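 Western blot. SW480 or CT26 cells were seeded at 3 × 10^5 to 5 × 10^5/mL, allowed to adhere, then exposed to 0 (control) or 8 μM test compound for 24 h. Lysate protein was quantified by BCA and equalised, boiled, separated by SDS-PAGE, transferred to PVDF and detected with peroxidase labeling. Data are mean ± SD, at least three independent replicates, analysed by one-way ANOVA or t test.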

NCM460 cell line = test: MTT cytotoxicity, normal colon epithelial cell line NCM460; assay type: cell-based, human
Procedure, shortened: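 MTT viability in NCM460 normal human colon epithelial cells. Test compound and curcumin were each tested at 0, 5, 10, 20, 40 and 80 μM, diluted in medium from a 10 mmol/L DMSO stock, against a solvent control. Formazan was dissolved in DMSO and absorbance read. Toxicity was graded by USP classification. Data are mean ± SD, at least three independent replicates.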

Cyclin-D1 [2] = test: Western blot, Cyclin-D1 expression in CT26 cells; assay type: cell-based, mouse; settings: CT26, 8 μM
Procedure, shortened: as §2

RKO cell line = test: MTT antiproliferative assay, RKO cell line; assay type: cell-based, human; settings: NCM460 vs RKO
Procedure, shortened: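 Selectivity index is the IC50 in normal colon epithelial NCM460 cells divided by the IC50 in the colorectal cancer line. Both IC50s come from MTT viability assays: solvent-treated controls, formazan dissolved in DMSO, absorbance read-out, at least three independent replicates.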

SHP-2 [3] = target: T1, SHP-2 (Mus musculus, UniProt P35235); test: Western blot, SHP-2 in mouse TME; assay type: cell-based; settings: CT26 cocultured with RAW264.7
T1 sequence (P35235 1-593): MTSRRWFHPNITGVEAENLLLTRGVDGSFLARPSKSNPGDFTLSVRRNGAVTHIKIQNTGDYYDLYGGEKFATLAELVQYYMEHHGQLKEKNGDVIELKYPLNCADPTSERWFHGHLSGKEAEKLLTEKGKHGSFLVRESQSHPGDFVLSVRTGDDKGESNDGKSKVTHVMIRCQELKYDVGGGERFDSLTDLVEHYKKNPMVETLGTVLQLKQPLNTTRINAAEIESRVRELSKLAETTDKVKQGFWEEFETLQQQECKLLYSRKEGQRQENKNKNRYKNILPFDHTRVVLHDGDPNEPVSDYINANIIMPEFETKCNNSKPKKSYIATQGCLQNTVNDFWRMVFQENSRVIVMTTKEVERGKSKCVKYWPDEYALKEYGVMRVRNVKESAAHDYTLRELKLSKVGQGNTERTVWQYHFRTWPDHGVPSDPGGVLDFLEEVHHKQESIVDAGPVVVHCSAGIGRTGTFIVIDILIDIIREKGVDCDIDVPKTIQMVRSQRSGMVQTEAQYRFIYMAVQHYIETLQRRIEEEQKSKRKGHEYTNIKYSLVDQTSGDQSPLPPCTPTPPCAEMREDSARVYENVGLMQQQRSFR
Procedure, shortened: (§3)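 Western blot in tumour–macrophage cocultures: SW480 with THP-1 (human) and CT26 with RAW264.7 (mouse). Coculture drives the macrophages toward a cancer-promoting phenotype, after which test compound is applied. Protein was quantified by BCA, separated by SDS-PAGE, transferred to PVDF and detected with peroxidase labeling. Comparisons were against both the control and the untreated coculture. Data are mean ± SD, n ≥ 3.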

Parkin [4] = test: Western blot, Parkin expression in SW480 cells; assay type: cell-based, human; settings: SW480, 8 μM vs control
Procedure, shortened: as §2

SHP-2 [5] = target: T1, SHP-2; test: Western blot, SHP-2 expression in CT26 cells; assay type: cell-based; settings: CT26, 8 μM
Procedure, shortened: as §2

Akt [6] = test: Western blot, Akt expression in CT26 cells; assay type: cell-based, mouse; settings: CT26, 8 μM
Procedure, shortened: as §2

Akt [7] = test: Western blot, Akt expression in SW480 cells; assay type: cell-based, human; settings: SW480, 8 μM
Procedure, shortened: as §2

CDK1 [8] = target: CDK1 (Mus musculus, UniProt P11440); test: Western blot, CDK1 expression in CT26 cells; assay type: cell-based; settings: CT26, 8 μM
Procedure, shortened: as §2

PI3K [9] = test: Western blot, PI3K expression in CT26 cells; assay type: cell-based, mouse; settings: CT26, 8 μM
Procedure, shortened: as §2

p27 [10] = test: Western blot, p27 expression in CT26 cells; assay type: cell-based, mouse; settings: CT26, 8 μM vs control
Procedure, shortened: as §2

[11] = system: chemokine receptors, CC and CXC chemokine subfamilies; test: Chemokine mRNA levels in human and mouse TME; assay type: cell-based; settings: human and mouse TME cocultures
Procedure, shortened: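 Human system: SW480 cells cocultured with THP-1 cells. Mouse system: CT26 cells cocultured with RAW264.7 cells. Coculture induces the macrophages to differentiate into cancer-promoting cells, which are then treated with test compound. Chemokine receptor and CC/CXC chemokine mRNA levels were measured and compared with the control group. Data are mean ± SD from at least three independent replicates.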

p27 [12] = test: Western blot, p27 expression in SW480 cells; assay type: cell-based, human; settings: SW480, 8 μM vs control
Procedure, shortened: as §2

[13] = system: cytokines (TGF-β, IL-10, and Arg-1); test: Western blot, cytokine expression in the TME; assay type: cell-based; settings: vs coculture
Procedure, shortened: as §3

CDK1 [14] = target: CDK1 (Homo sapiens, UniProt P06493); test: Western blot, CDK1 expression in SW480 cells; assay type: cell-based; settings: SW480, 8 μM
Procedure, shortened: as §2

SHP-2 [15] = target: T2, SHP-2 (Homo sapiens, UniProt Q06124); test: Western blot, SHP-2 expression in SW480 cells; assay type: cell-based; settings: SW480, 8 μM
T2 sequence (Q06124 1-593): T1 sequence (P35235 1-593) with V450M, V550A, R590K
Procedure, shortened: as §2

PI3K [16] = test: Western blot, PI3K expression in SW480 cells; assay type: cell-based, human; settings: SW480, 8 μM
Procedure, shortened: as §2

THP-1 cell line = test: MTT cytotoxicity, THP-1 cell line; assay type: cell-based, human; settings: 0 to 8 μM, all concentrations
Procedure, shortened: (§4)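 Viability of THP-1 (human monocytic) and RAW264.7 (mouse macrophage) cells was measured by MTT. Cells were grown in DMEM with 10% FBS at 37 °C, 5% CO2, then seeded at 5 × 10^3 to 6 × 10^3 cells/mL. Test compound was given at 0–8 μM alongside an equal-volume solvent control. Read-out was absorbance after DMSO solubilisation of formazan. Data are mean ± SD from at least three independent experiments.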

PINK1 [17] = test: Western blot, PINK1 expression in CT26 cells; assay type: cell-based, mouse; settings: CT26, 8 μM vs control
Procedure, shortened: as §2

PI3K and Akt proteins = test: Western blot, PI3K-Akt pathway in TAMs; assay type: cell-based
Procedure, shortened: as §3

RAW264.7 cell line = test: MTT cytotoxicity, RAW264.7 cell line; assay type: cell-based, mouse; settings: 0 to 8 μM, all concentrations
Procedure, shortened: as §4

SHP-2 [18] = target: T2, SHP-2; test: Western blot, SHP-2 in human TME; assay type: cell-based; settings: SW480 cocultured with THP-1
Procedure, shortened: as §3

Parkin [19] = test: Western blot, Parkin expression in CT26 cells; assay type: cell-based, mouse; settings: CT26, 8 μM vs control
Procedure, shortened: as §2

Cyclin-D1 [20] = test: Western blot, Cyclin-D1 expression in SW480 cells; assay type: cell-based, human; settings: SW480, 8 μM
Procedure, shortened: as §2

Sequence of CDK1 (Mus musculus, UniProt P11440) (P11440 whole entry): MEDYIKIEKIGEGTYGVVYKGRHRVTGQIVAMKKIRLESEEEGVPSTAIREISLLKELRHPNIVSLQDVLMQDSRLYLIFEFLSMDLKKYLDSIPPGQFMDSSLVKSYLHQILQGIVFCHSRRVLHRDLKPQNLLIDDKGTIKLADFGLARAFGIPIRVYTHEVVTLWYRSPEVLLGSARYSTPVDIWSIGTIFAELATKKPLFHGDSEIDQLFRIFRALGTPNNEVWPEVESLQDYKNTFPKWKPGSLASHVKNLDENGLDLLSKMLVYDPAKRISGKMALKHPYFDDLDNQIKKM
Sequence of CDK1 (Homo sapiens, UniProt P06493) (P06493 whole entry): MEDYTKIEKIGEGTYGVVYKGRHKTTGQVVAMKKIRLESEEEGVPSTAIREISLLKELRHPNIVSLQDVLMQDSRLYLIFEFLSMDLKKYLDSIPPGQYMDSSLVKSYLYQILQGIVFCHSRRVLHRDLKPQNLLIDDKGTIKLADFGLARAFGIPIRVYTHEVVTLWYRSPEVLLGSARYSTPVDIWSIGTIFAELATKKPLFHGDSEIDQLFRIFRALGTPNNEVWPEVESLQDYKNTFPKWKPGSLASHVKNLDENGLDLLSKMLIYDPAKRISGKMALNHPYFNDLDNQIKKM

SMILES: COc1cc(/C=C/C(=O)/C(=C\C2=CC=C[CH]2[Fe][CH]2C=CC=C2)C(=O)/C=C/c2ccc(OC)c(OC)c2)ccc1O (stereo not shown) [Compound 3b, Cyclopenta-2,4-dien-1-yl(2-((1E,4E)-5(3,4-dimethoxyphenyl)-2-((E)-3-(4-hydroxy-3-methoxyphenyl)acryloyl)-3-oxopenta-1,4-dien-1-yl)cyclopenta-2,4-dien-1-yl)iron]
proliferative capacity of CT26 cells compared to the control group (CT26 cell line; 10 μM): significant differences
proliferative capacity of CT26 cells compared to the CVB-D group (CT26 cell line; 10 μM, CVB-D 12 μM): no significant difference
inhibition of SW480 cells compared with the CVB-D group (SW480 cell line): markedly superior

inhibition rate on SHP-2 target in mouse TME (SHP-2 [3]): 32%
SHP-2 inhibition rate (SHP-2 [5]): 24%
CDK1 inhibition rate (CDK1 [8]): 20%
IC50 (CT26 cell line; read-out: IC50 against CT26 cells, CT26 cells, MTT): 1.42 µM
effect on CCL and CXCL subfamilies (mRNA) [11]: able to inhibit
mRNA levels of CCR chemokine receptors [11]: significantly reduced
CDK1 inhibition rate (CDK1 [14]): 18%
SHP-2 inhibition rate (SHP-2 [15]): 76%
IC50 (SW480 cell line; read-out: IC50 against SW480 cells, SW480 cells, MTT): 3.71 µM
inhibition rate on SHP-2 target in human TME (SHP-2 [18]): 65%
SMILES: COc1ccc(/C=C/C(=O)C(=CC2=CC=C[CH]2[Fe][CH]2C=CC=C2)C(=O)/C=C/c2ccc(OC)c(OC)c2)cc1OC (stereo not shown) [Compound 3f, Cyclopenta-2,4-dien-1-yl(2-((E)-5(3,4-dimethoxyphenyl)-2-((E)-3-(3,4-dimethoxyphenyl)acryloyl)-3-oxopenta-1,4-dien-1-yl)cyclopenta-2,4-dien-1-yl)iron]
expression of PINK1 protein (PINK1 [1]): significantly up-regulated
USP toxicity classification to normal colon epithelial cells (NCM460 cell line; NCM460): low toxic/nontoxic
viability of NCM460 cells (NCM460 cell line; at all concentrations (0, 5, 10, 20, 40, 80 μM)): above 87%
effect on Cyclin-D1 protein compared to SW480 (Cyclin-D1 [2]): stronger inhibitory effect
selectivity index (SI), IC50 normal cells / IC50 RKO (RKO cell line): 162
expression of Parkin protein (Parkin [4]): significantly up-regulated
Akt expression inhibition rate (Akt [6]): 50%
Akt expression inhibition rate (Akt [7]): 48%
proliferative capacity of CT26 cells compared to the control group (CT26 cell line; 10 μM): significant differences
optimal inhibitory concentration (CT26 cell line; CT26, tested 0-8 μM): 8 µM
concentration at which an inhibitory effect is demonstrated (CT26 cell line; CT26, vs control): 3 µM
selectivity index (SI), IC50 normal cells / IC50 CT26 (CT26 cell line; NCM460 vs CT26): 654
PI3K expression inhibition rate (PI3K [9]): 15%
expression of p27 protein (p27 [10]): significantly increased
expression of p27 protein (p27 [12]): significantly increased
expression levels of cytokines (TGF-β, IL-10, Arg-1) in the TME [13]: significantly reduced
inhibition of SW480 cells compared with the CVB-D group (SW480 cell line): markedly superior
selectivity index (SI), IC50 normal cells / IC50 SW480 (SW480 cell line; NCM460 vs SW480): 250
concentration of strongest (optimal) inhibition (SW480 cell line; SW480, tested 0-8 μM): 8 µM
concentration at which significant inhibition begins (SW480 cell line; SW480, vs control): 4 µM
PI3K expression inhibition rate (PI3K [16]): 46%
cell viability of THP-1 cells (THP-1 cell line): ~100%
expression of PINK1 protein (PINK1 [17]): significantly increased
expression levels of PI3K and Akt proteins in both coculture systems (PI3K and Akt proteins): reduced
cell viability of RAW264.7 cells (RAW264.7 cell line): ~100%
expression of Parkin protein (Parkin [19]): significantly increased
Cyclin-D1 protein expression inhibition rate (Cyclin-D1 [20]): 19%
